In brackets after ≈: the same amount, converted by molar mass.
Legend:
Hepatitis B virus [1] = test: Antiviral activity against HBV infected in HepG2(2.2.15) cells assessed as inhibition of viral surface antigen secretion after 8 days by radio immunoassay; assay type: functional, organism-based
How it was run: (§1)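 Confluent 2.2.15 cultures were dosed at several concentrations in RPMI 1640 with 2% FBS, with fresh medium and compound each day for 8 days and untreated cell controls. HBsAg and HBeAg secreted into the supernatant were quantified by radioimmunoassay kits.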

[2] = Cytotoxicity against human HepG2(2.2.15) cells after 9 days by neutral red dye uptake assay; details: read-out: TC50
Hepatitis B virus [3] = test: Antiviral activity against HBV infected in HepG2(2.2.15) cells assessed as inhibition of viral DNA replication after 8 days by dot blot hybridization
[4] = Selectivity index, ratio of TC50 for human HepG2(2.2.15) cells to IC50 for Hepatitis B virus DNA replication; assay type: toxicity
Hepatitis B virus [5] = test: Antiviral activity against HBV infected in HepG2(2.2.15) cells assessed as inhibition of viral early antigen secretion after 8 days by radio immunoassay; assay type: functional, organism-based; details: HepG2 2.2.15, 192 h; how it was run: as §1
[6] = Selectivity index, ratio of TC50 for human HepG2(2.2.15) cells to IC50 for Hepatitis B virus early antigen secretion; assay type: toxicity
[7] = Hepatitis B virus, HepG2 2.2.15, 192 h, read-out: IC50

| SMILES | IC50 (Hepatitis B virus [1]) | CC50 at 216 h [2] | IC50 (Hepatitis B virus [3]; hepg2 2.2.15) | selectivity ratio [4] | IC50 (Hepatitis B virus [3]; [7]) | IC50 (Hepatitis B virus [5]) | selectivity ratio [6] |
| --- | --- | --- | --- | --- | --- | --- | --- |
| Cc1nnsc1C(=O)N/C(C(=O)N1CCOCC1)=C(\Br)c1snnc1C | Not Active | 47.7 µg/mL (≈ 104 µM) | Not Active |  |  |  |  |
| Cc1nnsc1C(=O)N/C(C(=O)N1CCCCC1)=C(\Br)c1ccccc1 | Not Active | 111 µg/mL (≈ 255 µM) | Not Active |  |  |  |  |
| Cc1nnsc1C(=O)N/C(C(=O)N1CCCCC1)=C(\Br)c1ccccc1Cl | Not Active | 86.2 µg/mL (≈ 184 µM) |  | 8.29 | 10.4 µg/mL (≈ 22.1 µM) |  |  |
| Cc1nnsc1C(=O)N/C(C(=O)N1CCCCC1)=C(\Br)c1ccc(Cl)cc1 | Not Active | 17.8 µg/mL (≈ 37.9 µM) |  | 4.96 | 3.59 µg/mL (≈ 7.64 µM) |  |  |
| Cc1nnsc1C(=O)N/C(C(=O)N1CCCCC1)=C(\Cl)c1ccccc1 | Not Active | 64.2 µg/mL (≈ 164 µM) | Not Active |  |  | 12.3 µg/mL (≈ 31.4 µM) | 5.23 |
| Cc1nnsc1/C(Br)=C(/NC(=O)c1ccccc1)C(=O)N1CCCCC1 | Not Active | 192 µg/mL (≈ 442 µM) |  | 21.4 | 9 µg/mL (≈ 20.7 µM) |  |  |
| Cc1nnsc1/C(Br)=C(/NC(=O)c1ccccc1)C(=O)N1CCOCC1 | Not Active | 333 µg/mL (≈ 762 µM) |  | 10.9 | 30.5 µg/mL (≈ 69.8 µM) |  |  |
| CCN(CC)C(=O)/C(NC(=O)c1ccccc1)=C(/Br)c1snnc1C | Not Active | 86.2 µg/mL (≈ 204 µM) | Not Active |  |  |  |  |
| Cc1nnsc1/C(Cl)=C(/NC(=O)c1ccccc1)C(=O)N1CCOCC1 | Not Active | 577 µg/mL (≈ 1470 µM) | Not Active |  |  |  |  |
| Cc1nnsc1/C=C(/NC(=O)c1ccccc1)C(=O)N1CCCCC1 | Not Active | 231 µg/mL (≈ 648 µM) | Not Active |  |  |  |  |
| Nc1ccn([C@@H]2CS[C@H](CO)O2)c(=O)n1 [LAMIVUDINE] | Not Active | 962 µg/mL (≈ 4190 µM) |  | 65 | 14.8 µg/mL (≈ 64.6 µM) |  |  |
